Shown are actives, neighbours in structure and some others; about 1.5% of the full set was active somewhere.
CXCR6 block: CXCR6 (human) receptor inhibition; O00574; CHO-K1 PathHunter CXCR6 beta-arrestin, luminescence; inhibition, % at 20 µM; 360,000 tested, 0.36% active; in the data active = inhibition above about 34%, passing the limit was not always enough;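 also: antagonist mode with CXCL16 agonist at 10 nM final; 0% = 10 nM CXCL16 with DMSO and 100% = unstimulated wells without agonist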
APJ antagonist: APJ receptor antagonism. P35414. CHO-K1 APJ beta-arrestin complementation, luminescence. inhibition, % at 20 µM. 330,000 tested, 0.32% active;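 active = inhibition above about 40% at 20 µM, limit read from the data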;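 also: cells challenged with 10 nM apelin-13 agonist together with compound; plate controls were apelin-13 plus DMSO wells for no effect and DMSO wells lacking apelin-13 for full effect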
Target sequence (P35414 whole entry, looked up): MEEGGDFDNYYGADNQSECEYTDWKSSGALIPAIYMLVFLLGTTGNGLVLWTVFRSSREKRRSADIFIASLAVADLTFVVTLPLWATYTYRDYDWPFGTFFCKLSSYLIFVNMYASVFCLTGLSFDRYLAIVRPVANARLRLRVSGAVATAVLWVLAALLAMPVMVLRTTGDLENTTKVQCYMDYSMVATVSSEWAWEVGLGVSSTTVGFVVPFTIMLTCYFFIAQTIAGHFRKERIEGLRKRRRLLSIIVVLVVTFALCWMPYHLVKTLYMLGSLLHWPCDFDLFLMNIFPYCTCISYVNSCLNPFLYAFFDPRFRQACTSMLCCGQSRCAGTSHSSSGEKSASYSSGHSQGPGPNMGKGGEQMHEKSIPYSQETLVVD
APJ ag: agonists of human APJ apelin receptor; activation, % at 20 µM; CHO-K1 APJ PathHunter beta-arrestin, luminescence; 0% DMSO wells, 100% apelin; AID 2520; P35414; 330,000 tested, 0.11% active;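 active = activation more than six SD over the plate average, tested at 20 µM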;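 also: 0% = DMSO alone and 100% = apelin-13 at 10 nM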
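Assay system: CHO-K1 cells stably expressing ProLink-tagged human APJ and arrestin–beta-gal acceptor. Compound dosing: 20 µM single point, 1% DMSO. Times: 16-18 h seeding, 90 min dark compound exposure, 60 min detection. Detection: beta-gal luminescence. Evaluation: APJ–arrestin association signal. Controls: negative DMSO alone, positive Apelin-13 at 10 nM.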
EBI2 block: EBI2 (human) antagonism; P32249; EBI2 beta-arrestin recruitment, luminescence, 7a,25-OHC stimulated; inhibition, % at 5 µM; 360,000 tested, 0.81% active; in the data active = inhibition above about 38%;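 also: enzyme fragment complementation signal reports receptor beta-arrestin coupling in cells; 0% = agonist plus DMSO wells and 100% = wells without agonist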
CCR6 antagonist: antagonists of human CCR6 receptor | AID 493098 | 340,000 tested, 0.49% active | inhibition, % at 20 µM | CHO-K1 CCR6 PathHunter beta-arrestin, luminescence, CCL20-stimulated;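 active = compounds whose inhibition of the agonist-driven luminescence signal at 20 µM reaches about 50%, limit read from the data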;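 also: cells stimulated with CCL20 at 14 nM final; plate controls were DMSO with CCL20 for no effect and DMSO without agonist for full effect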
EBI2 antag conf: confirmation of human EBI2 receptor antagonists; inhibition, % at 5 µM; AID 651997; 2,400 tested, 29% active; EBI2 beta-arrestin luminescence, 7a,25-OHC antagonism; shares compounds with EBI2 block;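 active = inhibition of at least 50%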
EBI2 agonist: counter-screen for EBI2 antagonists: EBI2 agonist activity; shares compounds with EBI2 block; EBI2-expressing cells, agonist mode, luminescence, 60 min; 0% vehicle, 100% 7α,25-dihydroxycholesterol control; activation, % at 5 µM; 2,400 tested, under 10 active;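 active = activation of at least 50%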
bGal counter: inhibits E. coli beta-galactosidase, counter-screen for EBI2 antagonists; shares compounds with EBI2 block; purified beta-galactosidase, luminescent Galacton Star, 15 min; inhibition, % at 5 µM; 2,400 tested, 1% active; AID 652176;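 active = replicate-average signal at least 3 plate SD below neutral wells, shown as high inhibition, flagging enzyme-inhibiting false positives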;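 also: 0% = DMSO wells with enzyme and 100% = wells lacking enzyme; higher means stronger loss of beta-gal luminescence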
The depositor's hits bear a star.

What do the screens show for `COc1ccccc1-c1cn(CC[C@H]2CC[C@@H](NS(=O)(=O)c3ccccc3C)[C@@H](CO)O2)nn1`?
EBI2 block: 3.5

What do the screens show for `OC[C@@H]1CN(Cc2ccc(Cl)cc2)C[C@H](n2cnc3c(NC4CC4)ncnc32)O1`?
CXCR6 block: -5.5; EBI2 block: 82.5*; EBI2 antag conf: 82.2*; EBI2 agonist: -0.9; bGal counter: -16.2

Results for O=C(/C=C/c1ccc(Cl)cc1)NC1CC2CCC1C2 (stereo unspecified) ?
CXCR6 block: 2.6; APJ antagonist: 1.8; APJ ag: -2.2; EBI2 block: 62.7*; CCR6 antagonist: 20.6; EBI2 antag conf: 23.7; EBI2 agonist: -0.5; bGal counter: -8.7

How did CCCCOc1ccc(S(=O)(=O)NC(=O)C2(C)CCN2C(=O)Cc2cccs2)cc1 (stereo unspecified) do in these assays?
CXCR6 block: 6.1; EBI2 block: -7.5

How did COC(=O)N/N=C/c1ccc(OS(=O)(=O)c2ccc(C)cc2)c(OC)c1 do in these assays?
CXCR6 block: -6.4; APJ antagonist: -8.5; APJ ag: -1.4; EBI2 block: -2.0; CCR6 antagonist: 2.6

What do the screens show for `Cc1ccc(Nc2ccc(C(=O)NC3CCCCC3)cn2)cc1`?
CXCR6 block: -2.5; APJ antagonist: -13.0; APJ ag: -0.1; EBI2 block: 83.7*; CCR6 antagonist: 10.5; EBI2 antag conf: 57.6*; EBI2 agonist: 0.2; bGal counter: -10.7

What do the screens show for `COc1ccc(-c2c(C)nc(N)nc2-c2ccc(OC)cc2O)cc1`?
CXCR6 block: -8.2; APJ antagonist: -2.5; APJ ag: 1.9; EBI2 block: 74.4*; CCR6 antagonist: 7.4; EBI2 antag conf: 46.0; EBI2 agonist: -1.3; bGal counter: -23.2

What do the screens show for `CCCC(=O)N1CCN(c2ccc([N+](=O)[O-])cc2Cl)CC1`?
CXCR6 block: -12.8; APJ antagonist: 12.0; APJ ag: -1.2; EBI2 block: -8.3; CCR6 antagonist: 14.3

What do the screens show for `Cc1cccc(Nc2nc(-c3ccncc3)cs2)c1`?
CXCR6 block: -6.4; APJ antagonist: -14.1; APJ ag: -1.3; EBI2 block: 33.5; CCR6 antagonist: -24.8

How did CCOC(=O)C1(C)CCCN1C(=O)c1cc(F)ccc1C (stereo unspecified) do in these assays?
CXCR6 block: -9.7; EBI2 block: 2.7

How did C=C(C)c1cccc(C(C)(C)NC(=O)Nc2ccc(OC)cc2)c1 do in these assays?
CXCR6 block: 6.7; APJ antagonist: -2.6; APJ ag: -1.6; EBI2 block: -0.4; CCR6 antagonist: -4.9

What do the screens show for `O=C(COC(=O)c1cc([N+](=O)[O-])ccc1N1CCOCC1)Nc1ccccc1OC(F)F`?
CXCR6 block: -1.2; APJ antagonist: -58.9; APJ ag: 9.4; EBI2 block: 2.0; CCR6 antagonist: 14.7

How did O=C(COC(=O)c1cc([N+](=O)[O-])ccc1N1CCOCC1)c1ccc(OC(F)F)cc1OC(F)F do in these assays?
CXCR6 block: 16.0; APJ antagonist: 17.6; APJ ag: -4.5; EBI2 block: 43.5*; CCR6 antagonist: 16.5; EBI2 antag conf: 18.3; EBI2 agonist: 0.1; bGal counter: 8.2

What do the screens show for `CCCOc1ccc(/C=C/C(=O)N2CCN(c3ccccn3)CC2)cc1`?
CXCR6 block: -1.5; APJ antagonist: 3.1; APJ ag: -3.7; EBI2 block: 46.1*; CCR6 antagonist: 1.6; EBI2 antag conf: 40.4; EBI2 agonist: 1.2; bGal counter: -1.4

What do the screens show for `C=C1CC[C@@H]2[C@](C)(CCC[C@@]2(C)/C=C/[C@@H](O)C(C)(C)O)[C@H]1CC(=O)NCCS(=O)(=O)O`?
CXCR6 block: -1.9; EBI2 block: -8.1; CCR6 antagonist: -3.6

Results for CCCCc1nnc(NC(=O)CCN2C(=O)C3CC=CCC3C2=O)s1 (stereo unspecified) ?
CXCR6 block: -4.9; APJ antagonist: 9.1; APJ ag: -2.3; EBI2 block: -7.2; CCR6 antagonist: 11.3

What do the screens show for `Cc1nn(-c2ccccc2)c(C)c1/C=N/NC(=O)c1cc(-c2ccc(Cl)s2)[nH]n1`?
CXCR6 block: -8.2; APJ antagonist: 4.6; APJ ag: 0.8; EBI2 block: 52.4*; CCR6 antagonist: -6.1; EBI2 antag conf: 30.3; EBI2 agonist: 1.2; bGal counter: 9.9

What do the screens show for `CCOc1ccc(C(=O)Nc2cnn(Cc3ccc(Cl)c(Cl)c3)c2)cc1`?
CXCR6 block: 5.8; APJ antagonist: -32.1; APJ ag: 1.7; EBI2 block: 26.7; CCR6 antagonist: -4.9

What do the screens show for `S=C(NCCc1ccccc1)N1CCN(C(c2ccccc2)c2ccccc2)CC1`?
CXCR6 block: 11.1; APJ antagonist: -5.5; APJ ag: -1.6; EBI2 block: 54.4*; CCR6 antagonist: 1.1; EBI2 antag conf: 23.5; EBI2 agonist: 0.7; bGal counter: 2.9

Results for Cc1ccc(NNC(=S)Nc2ccc(C(C)C)cc2)c(C)c1 ?
CXCR6 block: 18.6; APJ antagonist: 29.8; APJ ag: -5.0; EBI2 block: 70.1*; CCR6 antagonist: 42.3; EBI2 antag conf: 62.4*; EBI2 agonist: -1.2; bGal counter: -7.6

How did CCCCCNC(=O)C1C(=O)Nc2ccccc2C(=O)N1c1ccc(OC)cc1 (stereo unspecified) do in these assays?
EBI2 block: -8.3

How did CCCCN1C(=O)C(CC(=O)NCc2cccc3ccccc23)CC(C(=O)N(C)C)=C1C (stereo unspecified) do in these assays?
CXCR6 block: -0.7; EBI2 block: -7.3

Results for O=C(NCc1ccc2c(c1)OCO2)C1CCN(C(=O)Nc2ccc(Cl)cc2)CC1 ?
CXCR6 block: -2.8; APJ antagonist: 7.1; APJ ag: -4.5; EBI2 block: 46.0*; CCR6 antagonist: 8.5; EBI2 antag conf: 5.8; EBI2 agonist: -1.3; bGal counter: -12.4

What do the screens show for `O=C(Nc1ccccc1)c1ccc(CN2CCC(Cc3ccccc3)CC2)cc1`?
CXCR6 block: 10.6; APJ antagonist: 9.0; APJ ag: -3.7; EBI2 block: 64.7*; CCR6 antagonist: 19.2; EBI2 antag conf: 31.8; EBI2 agonist: -0.6; bGal counter: 5.7

Results for COC(=O)[C@@]12C[C@@H](CC(=O)N3CCSCC3)C(=O)N(Cc3ccco3)C1=CCC(C)(C)C2 ?
EBI2 block: 3.7
